The source of these data is ChEMBL document CHEMBL4138281, “Anti-Staphylococcal Calopins from Fruiting Bodies of Caloboletus radicans” (2018).

In assay [1] the test system is Staphylococcus aureus. Description: Antimicrobial activity against methicillin-resistant Staphylococcus aureus EMRSA-15 after 18 hrs by MTT based broth dilution assay. It counts as functional. To be noted: EMRSA-15, 18 h. The gist of the method:
(§1)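 Strains grown 24 h at 37 °C on nutrient agar. Inoculum of 5 × 10^5 CFU set in 0.9% saline against a 0.5 McFarland standard. Compounds serially diluted 0.5–256 μg/mL in Mueller–Hinton broth, inoculated and incubated 18 h at 37 °C; DMSO control; norfloxacin positive control. MTT (5 mg/mL methanolic) added for 20 min; MIC is the lowest concentration with no growth (no yellow-to-blue change); at least three independent determinations.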

In assay [2] the test system is Enterococcus faecalis. Nature of the assay: Antimicrobial activity against Enterococcus faecalis FF11 at 40 ug/disk after 2 days by disc diffusion method. It counts as functional, organism-based. A digest of the protocol: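 Bacterial suspension (1 × 10^5 CFU/mL) spread on Mueller–Hinton agar. Paper disks (8 mm) carried 40 μL of a 1000 μg/mL acetone solution, dried, and were placed on the plate. Incubated 2 days at 37 °C; halo diameter measured; mean ± standard error of three replications; azithromycin positive control.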

Assay [3] concerns Enterococcus faecalis. Description: Antimicrobial activity against Enterococcus faecalis F1B1 assessed as zone of inhibition at 40 ug/disk after 2 days by disc diffusion method. It counts as functional. To be noted: F1B1, 48 h, read-out: DIZ. A digest of the protocol:
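Disk diffusion on Mueller-Hinton agar spread with bacterial suspension (1 × 10^5 CFU/mL). 40 μL of a 1000 μg/mL acetone solution loaded on an 8 mm paper disk and dried before placement. Incubated 2 days at 37 °C, then diameter of the bacteria-free halo measured. Mean ± standard error of three replicates; azithromycin positive control.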

Assay [4] relates to Staphylococcus aureus. Nature of the assay: Antimicrobial activity against tetracycline/methicillin-resistant Staphylococcus aureus XU212 after 18 hrs by MTT based broth dilution assay. As to conditions: XU212, 18 h. It counts as functional. The gist of the method: as §1
Assay [5] concerns Staphylococcus aureus. Description: Antimicrobial activity against […] Staphylococcus aureus SA1199B after 18 hrs by MTT based broth dilution assay. It counts as functional. The gist of the method: as §1
For assay [6], the system named is Colletotrichum gloeosporioides. Nature of the assay: Antimicrobial activity against Colletotrichum gloeosporioides at 40 ug/disk after 5 days by disc diffusion method. It counts as functional, organism-based. A digest of the protocol:
(§2)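 Fungi pre-grown on 10% V8 agar at 25 °C in the dark. A 4 mm mycelial agar block was centred on a 9 cm PDA plate. Paper disks (8 mm) carried 40 μL of a 1000 μg/mL acetone stock, dried, and were set 4 mm from the block. Plates incubated 5 days at 25 °C in the dark; inhibition zone measured in mm; triplicate.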

The subject of assay [7] is HepG2. Description: Cytotoxicity against human HepG2 cells at 100 uM after 72 hrs by SRB assay. It counts as functional, cell-based. A digest of the protocol: (§3)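 SRB assay. Cells kept in DMEM with 10% FBS and 1% penicillin–streptomycin at 37 °C, 5% CO2. Seeded at 5 × 10^4 cells/mL, adapted overnight, then exposed to compounds for 72 h. Cells fixed with 10% TCA (30 min, 4 °C), stained with SRB for 30 min, washed with 1% acetic acid, OD read at 540 nm. Paclitaxel positive control; 0.05% DMSO negative control; triplicate.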

In assay [8] the test system is Pyricularia oryzae. Nature of the assay: Antimicrobial activity against Magnaporthe oryzae Triticum pathotype at 40 ug/disk after 5 days by disc diffusion method. It counts as functional, organism-based. The gist of the method: as §2
Assay [9] relates to PC-3. Description: Cytotoxicity against human PC3 cells at 100 uM after 72 hrs by SRB assay. It counts as functional, cell-based. The gist of the method: as §3
Assay [10] concerns Staphylococcus aureus. Nature of the assay: Antimicrobial activity against […] Staphylococcus aureus ATCC 25923 after 18 hrs by MTT based broth dilution assay. It counts as functional. As to conditions: ATCC 25923, 18 h. A digest of the protocol: as §1

In brackets after ≈: the same amount, converted by molar mass. Activity calls are given as the source filed them. The calls are words filed in the database; no cut-off is given here.

Take `COCC1=CC[C@]2([C@H]3[C@H](C)COC(=O)[C@H]3O[C@@]2(C)OC)[C@H](O)C1=O`: the MIC in assay [1] is 256 µg/mL (≈ 752 µM); in [4], 128 µg/mL (≈ 376 µM); in assay [5], 256 µg/mL (≈ 752 µM); in assay [10] it was 128 µg/mL (≈ 376 µM). Also, the result in assay [2], in assay [6], in assay [7], in assay [8] and in assay [9] was inactive. Further, in [3], the zone of inhibition at 40 µg/disc came to 5.5 mm.
In the case of `COCC1=CC[C@]2([C@H]3[C@H](C)COC(=O)[C@H]3O[C@@]2(C)O)[C@H](O)C1=O`, the MIC in assay [1] was found to be 128 µg/mL (≈ 392 µM); in assay [4], 128 µg/mL (≈ 392 µM); in assay [5], 64 µg/mL (≈ 196 µM); in assay [10], 64 µg/mL (≈ 196 µM). Besides, the result in assay [2], in assay [6], in [7], in [8] and in assay [9] was inactive.
Regarding `CC(=O)O[C@@H]1[C@@H](OC(C)=O)C(C)=CC[C@]12[C@H]1[C@H](C)COC(=O)[C@H]1O[C@@]2(C)O`, the outcome in assay [2], in [6], in assay [7], in [8] and in assay [9] was inactive. For the same molecule, the zone of inhibition at 40 µg/disc in assay [3] was found to be 5.5 mm. The MIC in assay [4] and in assay [5] was 64 µg/mL (≈ 167 µM) each time.
Turning to `CC1=CC[C@]2([C@H]3[C@H](C)COC(=O)[C@H]3O[C@@]2(C)O)[C@H](O)C1=O`, the MIC in [1] was determined as 64 µg/mL (≈ 216 µM); in assay [5], 64 µg/mL (≈ 216 µM); in assay [10], 32 µg/mL (≈ 108 µM). Further, the outcome in assay [2], in assay [6], in [7], in assay [8] and in assay [9] was inactive. In assay [3], the zone of inhibition at 40 µg/disc stood at 7.1 mm.
As for `CC1C(=O)[C@@H](O)[C@@]23C[C@H]1O[C@]2(O)O[C@@H]1C(=O)OC[C@@H](C)[C@@H]13` (some centres undefined), the MIC was found to be 64 µg/mL (≈ 215 µM) in [1], 64 µg/mL (≈ 215 µM) in assay [4], 128 µg/mL (≈ 429 µM) in [5] and 64 µg/mL (≈ 215 µM) in [10]. Also, the outcome in assay [2], in assay [6], in [7], in assay [8] and in assay [9] was inactive.
Consider `CC1=CC[C@]2([C@H]3[C@H](C)COC(=O)[C@H]3O[C@@]2(C)O)[C@@H](O)[C@H]1O`, for which the minimum inhibitory concentration (MIC) was determined as 64 µg/mL (≈ 215 µM) in [1], 64 µg/mL (≈ 215 µM) in assay [5] and 32 µg/mL (≈ 107 µM) in assay [10]. For the same molecule, the outcome in assay [2], in assay [6], in [7], in assay [8] and in [9] was inactive.
Consider `C[C@@H]1COC(=O)[C@H]2O[C@@](C)(O)[C@@]3(CC=C(CO)C(=O)[C@H]3O)[C@@H]12`, for which the MIC in [1] was 128 µg/mL (≈ 410 µM); in [4], 64 µg/mL (≈ 205 µM); in [5], 128 µg/mL (≈ 410 µM); in assay [10], 64 µg/mL (≈ 205 µM). Moreover, the outcome in assay [2], in assay [6], in [7], in [8] and in assay [9] was inactive.
Turning to `CC(=O)O[C@@H]1C(=O)OC[C@@H](C)[C@@H]1c1ccc(C)c(O)c1O`, the MIC in assay [1] turned out to be 64 µg/mL (≈ 217 µM); in assay [4], 64 µg/mL (≈ 217 µM); in assay [5], 128 µg/mL (≈ 435 µM). Further, the result in [2], in [6], in assay [7], in assay [8] and in [9] was inactive. Also, in assay [3], the zone of inhibition at 40 µg/disc is 9.5 mm.
As for `CCn1cc(C(=O)O)c(=O)c2cc(F)c(N3CCNCC3)cc21` [NORFLOXACIN], the MIC is 32 µg/mL (≈ 100 µM) in [1], 32 µg/mL (≈ 100 µM) in assay [4], 64 µg/mL (≈ 200 µM) in [5] and 32 µg/mL (≈ 100 µM) in assay [10].
For `Cc1ccc([C@H]2[C@H](C)COC(=O)[C@H]2O)c(O)c1O`, the MIC was found to be 128 µg/mL (≈ 507 µM) in [1], 128 µg/mL (≈ 507 µM) in [4], 128 µg/mL (≈ 507 µM) in assay [5] and 64 µg/mL (≈ 254 µM) in [10]. For the same molecule, the outcome in assay [2], in assay [6], in [7], in assay [8] and in assay [9] was inactive. Further, the zone of inhibition at 40 µg/disc in assay [3] came out at 5.6 mm.
In the case of `CC(=O)O[C@@H]1[C@@H](O)C(C)=CC[C@]12[C@H]1[C@H](C)COC(=O)[C@H]1O[C@@]2(C)O`, the MIC in [1] came out at 32 µg/mL (≈ 94 µM); in assay [4], 32 µg/mL (≈ 94 µM); in [5], 16 µg/mL (≈ 47 µM); in assay [10], 16 µg/mL (≈ 47 µM). Moreover, the result in [2], in [6], in assay [7], in assay [8] and in assay [9] was inactive.
